According to ChEMBL document CHEMBL3352487, “Synthesis, antibacterial activity, and biological evaluation of formyl hydroxyamino derivatives as novel potent peptide deformylase inhibitors against drug-resistant bacteria” (Eur J Med Chem, 2014):
≈ marks a conversion by molar mass, not a printed value.

Assays:
[1] = Stability of the compound in artificial gastric juice measured every 2 hrs for 12 hrs by HPLC analysis; type: ADME; conditions: simulated gi fluid
[2] = Clearance in Sprague-Dawley rat at 5 mg/kg, iv; type: ADME, organism-based; set-up: dose 5 mg/kg, route intravenous; conditions: in vivo
[3] = test system: Streptococcus pneumoniae; test: Antimicrobial activity against Streptococcus pneumoniae ERY2 after 24 hrs by broth microdilution method; type: functional; conditions: ERY2, 24 h
Procedure, shortened: (§1)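 Broth microdilution following NCCLS M7-A4; ATCC strains and clinical isolates from a provincial hospital.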

[4] = Fraction unbound in CD1 mouse plasma at 2 uM by equilibrium dialysis; type: ADME, cell-free
Procedure, shortened: (§2)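 Pooled CD-1 mouse plasma spiked to 2 µM final, equilibrium dialysis in triplicate against 100 mM PBS pH 7.4, 4 h at 37 °C with rotation; matrix-matched samples acetonitrile-precipitated, LC-MS/MS with internal standards. Unbound = free/total ×100; recovery = (free+total)/pre-dialysis ×100.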

[5] = test system: Staphylococcus aureus; test: Antimicrobial activity against Staphylococcus aureus isolate CL 1033 after 24 hrs by broth microdilution method; type: functional; conditions: isolate CL 1033, 24 h; procedure, shortened: as §1
[6] = test system: Staphylococcus aureus; test: Antimicrobial activity against Staphylococcus aureus isolate 934335 after 24 hrs by broth microdilution method; type: functional; conditions: isolate 934335, 24 h; procedure, shortened: as §1
[7] = test system: Escherichia coli; test: Antimicrobial activity against Escherichia coli isolate 2 after 24 hrs by broth microdilution method; type: functional; conditions: isolate 2, 24 h; procedure, shortened: as §1
[8] = test system: Staphylococcus aureus; test: Antimicrobial activity against Staphylococcus aureus MRSA08-12 in peritonitis mouse model assessed as mortality of host at 5 mg/kg, iv as single dose relative to control; type: functional
Procedure, shortened: (§3)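 Outbred KM mice (20–25 g) infected i.p. with a 90–100% lethal dose (5 × 10^7 CFU/mL) in 0.5 mL brain heart infusion broth with 5% mucin. Single i.v. dose of 1.25–20 mg/kg in 20% DMSO, 0.1 mL. Ten mice per dose; daily monitoring for 14 days; ED50 from cumulative mortality by Bliss's method.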

[9] = Drug recovery in CD1 mouse plasma at 2 uM by equilibrium dialysis; type: ADME, cell-free; conditions: read-out: Drug recovery; procedure, shortened: as §2
[10] = test system: Streptococcus pneumoniae; test: Antimicrobial activity against Streptococcus pneumoniae N1387 after 24 hrs by broth microdilution method; type: functional; conditions: N1387, 24 h; procedure, shortened: as §1
[11] = test system: Staphylococcus epidermidis; test: Antimicrobial activity against Staphylococcus epidermidis after 24 hrs by broth microdilution method; type: functional; procedure, shortened: as §1
[12] = test system: Staphylococcus aureus; test: Antimicrobial activity against Staphylococcus aureus isolate 934387 after 24 hrs by broth microdilution method; type: functional; conditions: isolate 934387, 24 h
Procedure, shortened: (§4)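 Broth microdilution following NCCLS M7-A4, using ATCC strains and clinical isolates from a provincial hospital.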

[13] = test system: Mus musculus; test: Acute toxicity in KM mouse assessed as lung abnormality at 250 mg/kg, iv measured for 14 days by necropsy; type: organism-based; set-up: dose 250 mg/kg, route intravenous; conditions: in vivo, 336 h
Procedure, shortened: (§5)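 Outbred KM mice (SPF, 20–25 g; nine male, ten female) given a single tail-vein injection of 100 or 250 mg/kg in PBS pH 6.5 with 20% DMSO over about 60 s. Behaviour, weight, coat colour, anal temperature, food and water intake, and urine and stool weight followed for 14 days. On day 14, gross necropsy of skin, lungs, heart, liver, kidneys and spleen.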

[14] = test system: Staphylococcus aureus; test: Antimicrobial activity against Staphylococcus aureus MRSA08-12 in peritonitis mouse model assessed as mortality of host at 1.25 mg/kg, iv as single dose relative to control; type: functional; procedure, shortened: as §3
[15] = Half life in Sprague-Dawley rat at 25 mg/kg, po; type: ADME, organism-based; set-up: dose 25 mg/kg, route oral; conditions: in vivo
[16] = test system: Staphylococcus aureus; test: Antimicrobial activity against Staphylococcus aureus isolate CARTER 37 after 24 hrs by broth microdilution method; type: functional; conditions: isolate CARTER 37, 24 h; procedure, shortened: as §4
[17] = test system: Staphylococcus aureus; test: Antimicrobial activity against Staphylococcus aureus MRSA08-12 in peritonitis mouse model administered intravenously as single dose; type: functional; conditions: MRSA08-12, iv
[18] = test system: Mus musculus; test: Acute toxicity in KM mouse assessed as spleen abnormality at 250 mg/kg, iv measured for 14 days by necropsy; type: organism-based; set-up: dose 250 mg/kg, route intravenous; conditions: in vivo, 336 h; procedure, shortened: as §5
[19] = test system: Staphylococcus aureus; test: Antimicrobial activity against Staphylococcus aureus isolate NEQAS 4158 after 24 hrs by broth microdilution method; type: functional; conditions: isolate NEQAS 4158, 24 h; procedure, shortened: as §1
[20] = Protein binding in CD1 mouse plasma at 2 uM by equilibrium dialysis; type: ADME, cell-free; conditions: read-out: PPB (converted)
[21] = test system: Staphylococcus aureus; test: Antimicrobial activity against Staphylococcus aureus isolate Ealing 23 after 24 hrs by broth microdilution method; type: functional; conditions: isolate Ealing 23, 24 h; procedure, shortened: as §4
[22] = test system: Staphylococcus aureus; test: Antimicrobial activity against Staphylococcus aureus isolate Smith ATCC 13709 after 24 hrs by broth microdilution method; type: functional; conditions: isolate Smith ATCC 13709, 24 h; procedure, shortened: as §4
[23] = Half life in Sprague-Dawley rat at 5 mg/kg, iv; type: ADME, organism-based; set-up: dose 5 mg/kg, route intravenous; conditions: in vivo
[24] = test system: Staphylococcus aureus; test: Antimicrobial activity against Staphylococcus aureus isolate NEQAS 4026 after 24 hrs by broth microdilution method; type: functional; conditions: isolate NEQAS 4026, 24 h; procedure, shortened: as §1
[25] = Oral bioavailability in Sprague-Dawley rat at 25 mg/kg; type: ADME, organism-based; conditions: in vivo
[26] = test system: Mus musculus; test: Acute toxicity in KM mouse assessed as skin abnormality at 250 mg/kg, iv measured for 14 days by necropsy; type: organism-based; set-up: dose 250 mg/kg, route intravenous; conditions: in vivo, 336 h; procedure, shortened: as §5
[27] = Solubility of the compound in artificial gastric juice measured every 2 hrs for 12 hrs by HPLC analysis; type: ADME; conditions: simulated gi fluid
[28] = AUC (0 to infinity) in Sprague-Dawley rat at 25 mg/kg, po; type: ADME, organism-based; set-up: dose 25 mg/kg, route oral, time infinity; conditions: plasma
[29] = test system: Staphylococcus aureus; test: Antimicrobial activity against Staphylococcus aureus isolate F89 after 24 hrs by broth microdilution method; type: functional; conditions: isolate F89, 24 h; procedure, shortened: as §1
[30] = test system: Streptococcus pyogenes; test: Antimicrobial activity against Streptococcus pyogenes 1307006P after 24 hrs by broth microdilution method; type: functional; procedure, shortened: as §1
[31] = test system: Staphylococcus aureus; test: Antimicrobial activity against Staphylococcus aureus ATCC 29213 after 24 hrs by broth microdilution method; type: functional; conditions: ATCC 29213, 24 h; procedure, shortened: as §1
[32] = target: hERG (KCNH2) (Homo sapiens, UniProt Q12809); test: Inhibition of human ERG at 10 uM
[33] = test system: Staphylococcus aureus; test: Antimicrobial activity against Staphylococcus aureus isolate 934324 after 24 hrs by broth microdilution method; type: functional; conditions: isolate 934324, 24 h; procedure, shortened: as §1
[34] = test system: Staphylococcus aureus; test: Antimicrobial activity against Staphylococcus aureus WCUH29 after 24 hrs by broth microdilution method; type: functional; conditions: WCUH29, 24 h; procedure, shortened: as §1
[35] = test system: Staphylococcus aureus; test: Antimicrobial activity against methicillin-susceptible Staphylococcus aureus after 24 hrs by broth microdilution method; type: functional; procedure, shortened: as §1
[36] = test system: Staphylococcus aureus; test: Antimicrobial activity against Staphylococcus aureus MRSA08-12 in peritonitis mouse model assessed as mortality of host at 2.5 mg/kg, iv as single dose relative to control; type: functional
Procedure, shortened: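 KM outbred mice (20–25 g) inoculated intraperitoneally with a 90-to-100%-lethal dose (5 × 10^7 CFU/mL) of MRSA08-12 in 0.5 mL brain heart infusion broth with 5% mucin. Single i.v. dose in 20% DMSO, 0.1 mL; doses 1.25–20 mg/kg, 10 mice per dose. Cumulative mortality tracked daily for 14 days; ED50 by Bliss's method.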

[37] = test system: Mus musculus; test: Acute toxicity in KM mouse assessed as abnormal behaviour at 100 mg/kg, iv measured for 14 days; type: organism-based; set-up: dose 100 mg/kg, route intravenous; conditions: in vivo, 336 h; procedure, shortened: as §5
[38] = test system: Staphylococcus aureus; test: Antimicrobial activity against Staphylococcus aureus isolate 68/8684 after 24 hrs by broth microdilution method; type: functional; conditions: isolate 68/8684, 24 h; procedure, shortened: as §1
[39] = test system: Staphylococcus aureus; test: Antimicrobial activity against Staphylococcus aureus isolate RN4220 pmz1 after 24 hrs by broth microdilution method; type: functional; conditions: isolate RN4220 pmz1, 24 h; procedure, shortened: as §4

Chain of hERG (KCNH2) (Q12809 whole entry): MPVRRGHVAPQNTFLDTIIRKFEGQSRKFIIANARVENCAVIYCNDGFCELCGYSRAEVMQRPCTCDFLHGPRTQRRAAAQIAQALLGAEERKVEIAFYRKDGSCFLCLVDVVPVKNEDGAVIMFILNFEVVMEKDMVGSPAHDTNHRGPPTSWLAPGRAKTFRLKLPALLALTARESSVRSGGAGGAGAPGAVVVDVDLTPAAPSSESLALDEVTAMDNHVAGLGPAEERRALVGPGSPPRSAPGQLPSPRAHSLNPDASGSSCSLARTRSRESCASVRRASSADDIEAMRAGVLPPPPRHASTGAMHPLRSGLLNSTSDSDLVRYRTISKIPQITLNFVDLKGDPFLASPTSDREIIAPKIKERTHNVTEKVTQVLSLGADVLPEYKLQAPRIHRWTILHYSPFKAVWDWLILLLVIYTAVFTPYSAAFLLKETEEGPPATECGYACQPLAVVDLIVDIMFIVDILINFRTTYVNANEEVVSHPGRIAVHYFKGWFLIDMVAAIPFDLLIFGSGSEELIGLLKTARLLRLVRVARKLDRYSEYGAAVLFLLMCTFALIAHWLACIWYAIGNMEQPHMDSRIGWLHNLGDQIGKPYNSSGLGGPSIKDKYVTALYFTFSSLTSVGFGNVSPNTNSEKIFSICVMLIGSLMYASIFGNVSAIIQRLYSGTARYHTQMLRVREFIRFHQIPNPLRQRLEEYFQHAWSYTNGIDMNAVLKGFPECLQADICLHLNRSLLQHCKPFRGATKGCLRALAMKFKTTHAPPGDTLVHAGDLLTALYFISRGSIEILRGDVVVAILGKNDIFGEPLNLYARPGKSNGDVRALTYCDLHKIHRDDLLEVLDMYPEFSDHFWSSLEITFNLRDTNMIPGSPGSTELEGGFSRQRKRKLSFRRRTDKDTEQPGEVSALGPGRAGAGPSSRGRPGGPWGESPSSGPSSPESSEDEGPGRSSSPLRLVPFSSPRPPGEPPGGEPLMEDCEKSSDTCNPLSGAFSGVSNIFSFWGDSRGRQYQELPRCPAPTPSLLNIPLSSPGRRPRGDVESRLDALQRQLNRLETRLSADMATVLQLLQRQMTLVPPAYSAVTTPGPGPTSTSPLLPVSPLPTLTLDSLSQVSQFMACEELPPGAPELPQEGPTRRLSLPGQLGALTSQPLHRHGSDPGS

Q: Which Stability [1] does the source give for `CCCC[C@H](CN(O)C=O)C(=O)N1CC=C[C@H]1C(=O)Nc1ccc(F)c[n+]1[O-]` here?
A: Stable

Q: What about the clearance [2] of the same compound?
A: 46.8 mL/min/kg

Q: What about the MIC [3] of the same compound?
A: 1 µg/mL (≈ 2.54 µM)

Q: What about the fraction unbound at 2 µM [4] of the same compound?
A: 0.467

Q: What about the MIC [5] of the same compound?
A: 1 µg/mL (≈ 2.54 µM)

Q: What about the MIC [6] of the same compound?
A: 0.25 µg/mL (≈ 0.634 µM)

Q: And the MIC [7]?
A: 64 µg/mL (≈ 162 µM)

Q: And the mortality at 5 mg/kg [8]?
A: 60%

Q: And the recovery at 2 µM [9]?
A: 91.2%

Q: What about the MIC [10] of the same compound?
A: 0.5 µg/mL (≈ 1.27 µM)

Q: And the MIC [11]?
A: 1 µg/mL (≈ 2.54 µM)

Q: What about the MIC [12] of the same compound?
A: 0.5 µg/mL (≈ 1.27 µM)

Q: And the Activity [13]?
A: Non-toxic

Q: And the mortality at 1.25 mg/kg [14]?
A: 100%

Q: And the half-life [15]?
A: 1.82 h

Q: And the MIC [16]?
A: 0.5 µg/mL (≈ 1.27 µM)

Q: And the ED50 [17]?
A: 6.25 mg/kg

Q: And the Activity [18]?
A: Non-toxic

Q: What about the MIC [19] of the same compound?
A: 1 µg/mL (≈ 2.54 µM)

Q: What about the fraction unbound at 2 µM [20] of the same compound?
A: 0.467

Q: And the MIC [21]?
A: 0.5 µg/mL (≈ 1.27 µM)

Q: And the MIC [22]?
A: 0.25 µg/mL (≈ 0.634 µM)

Q: What about the half-life [23] of the same compound?
A: 1.17 h

Q: And the MIC [24]?
A: 1 µg/mL (≈ 2.54 µM)

Q: What about the bioavailability [25] of the same compound?
A: 34.6%

Q: What about the Activity [26] of the same compound?
A: Non-toxic

Q: And the solubility [27]?
A: soluble

Q: And the AUC(0-inf) [28]?
A: 3390 ng·h/mL

Q: What about the MIC [29] of the same compound?
A: 1 µg/mL (≈ 2.54 µM)

Q: And the MIC [30]?
A: 2 µg/mL (≈ 5.07 µM)

Q: What about the MIC [31] of the same compound?
A: 1 µg/mL (≈ 2.54 µM)

Q: What about the inhibition at 10 µM [32] of the same compound?
A: 6.71%

Q: And the MIC [33]?
A: 1 µg/mL (≈ 2.54 µM)

Q: What about the MIC [34] of the same compound?
A: 0.125 µg/mL (≈ 0.317 µM)

Q: And the MIC [35]?
A: 1 µg/mL (≈ 2.54 µM)

Q: What about the mortality at 2.5 mg/kg [36] of the same compound?
A: 80%

Q: And the Activity [37]?
A: Non-toxic

Q: And the MIC [38]?
A: > 16 µg/mL

Q: And the MIC [39]?
A: 0.5 µg/mL (≈ 1.27 µM)
